In paper PMC5553550 (Nature nanotechnology, 2017):

Key:
[1] = tested on: noggin; assay: SPR binding to immobilized noggin; conditions: heparin 0.01-100 µM or PA 1 10-60 µM; HEPES buffer pH 7.6, 25 °C
[2] = tested on: BMP-2 signaling in C2C12 cells; assay: BMP-2 induced ALP activity in C2C12 cells; type: cell-based, mouse; conditions: BMP-2 75 ng/mL, 3 days; for enhancement of BMP-2 induced ALP activity, in words: PA or monosaccharide 25 μM, n = 8
[3] = tested on: C2C12 cells; assay: Mineralization assay; type: cell-based, mouse; conditions: BMP-2 100 ng/mL; heparin 0.62 μM (10 μg/mL) or PA 25 μM; 10 days
[4] = tested on: pSmad1/5; assay: Western blot of Smad phosphorylation in C2C12 cells; type: cell-based, mouse
[5] = tested on: noggin; conditions: C2C12 cells; ref [5],[41]; cited from earlier work
[6] = tested on: BMP-2; conditions: known effect; ref [4],[5]; cited from earlier work
[7] = SAXS / cryo-TEM of self-assembly; type: physicochemical; conditions: cryo-TEM at 25 μM or SAXS
[8] = tested on: BMP-4 signaling in C2C12 cells; assay: BMP-4 induced ALP activity in C2C12 cells; type: cell-based, mouse; conditions: BMP-4 75 ng/mL, monosaccharide 1 25 μM, 3 days; n = 8
Procedure, shortened: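 C2C12 cells were co-treated with BMP-4 (75 ng/mL) and either the glycopeptide amphiphile nanostructure or the free sulfated monosaccharide, each at 25 μM. Osteoblast differentiation was read out as alkaline phosphatase (ALP) activity. Results are reported as mean ± SEM with n = 8.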

Compound | SPR binding to noggin [1] | enhancement of ALP expression vs BMP-2 alone, factor ([2]; normalized to DNA, dose response for heparin and HS) | enhancement of BMP-2 induced ALP activity, in words [2] | matrix mineralization of C2C12 cells [3] | pSmad1/5 accumulation with BMP-2 ([4]; BMP-2 75 ng/mL, 3 h, heparin 0.62 μM or PA 1 25 μM, n = 3) | pSmad1/5 accumulation without BMP-2 ([4]; heparin 0.62 μM or PA 1 25 μM, no BMP-2) | effect on noggin activity [5] | half-life of BMP-2 [6] | self-assembly / supramolecular structure [7] | amplification of BMP-4 signaling (ALP activity) [8] | BMP-2 mediated Smad phosphorylation with LDN-193189 ([4]; LDN-193189 0.5 μM, BMP-2 75 ng/mL, regardless of heparin or PA 1)
Heparin | did not observe a strong binding to noggin | 5 | more potent response than HS | inhibited BMP-2 (100 ng/mL) dependent mineralization | significantly higher relative to that with BMP-2 alone | did not enhance accumulation of pSmad proteins | binds and inhibits noggin activity, thereby rescuing BMP signaling and the subsequent ALP expression in C2C12 cells | prolong the half-life of BMP-2 |  |  | 
CC(=O)N[C@H]1[C@H](OCCN=[N+]=[N-])O[C@H](COS(=O)(=O)O)[C@@H](OS(=O)(=O)O)[C@@H]1OS(=O)(=O)O [monosaccharide 1, 2-Azidoethyl 2-acetamido-3,4,6-tri-O-sulfo-2-deoxy-β-D-glycopyranoside] |  |  | found this not to be the case |  |  |  |  |  | absence of any significant supramolecular structure | found this not to be the case | 
c1ccc2c(-c3cnn4cc(-c5ccc(N6CCNCC6)cc5)cnc34)ccnc2c1 [LDN-193189] |  |  |  |  |  |  |  |  |  |  | impeded the BMP-2 mediated phosphorylation of Smads
